The test system of data set [1] is MS2 coat protein. Description: apparent Kd, MS2 coat protein; higher = weaker binding; RNA-MaP array; theophylline 2 mM where present. In a few lines: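 The apparent Kd is the median of filtered binding-curve fits, one per cluster, to green signal normalised to red-channel RNA signal and control-cluster median Fmax. The clusters were on Illumina sequencing chips, and stalled E. coli RNA polymerase had transcribed the designs on them. Titration used SNAP-549-labelled MS2 coat protein from 0.7 or 1.5 nM, doubling to 3 µM, without and then with constant ligand, in 100 mM Tris-HCl pH 7.5, 80 mM KCl, 4 mM MgCl2, BSA, DTT, yeast tRNA and Tween-20.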

The test system of data set [2] is MS2 coat protein. The data set can be described thus: apparent Kd, MS2 coat protein; higher = weaker binding; RNA-MaP array. In a few lines:
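Designed RNAs were produced on an Illumina sequencing chip by transcription of sequenced DNA templates. Binding to fluorescently labeled MS2 coat protein (1.5 nM to 3 μM) was measured at room temperature with or without input ligand. The apparent Kd is the median of per-cluster binding-curve fits. Designs were excluded when measured on fewer than 10 clusters.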

The mark [3] stands for this setting: designed as: ON switch for theophylline, no ligand.
Where [4] appears, read: ligand present: theophylline, designed as: ON switch for theophylline.
[5] abbreviates: designed as: OFF switch for theophylline, no ligand.
Where [6] appears, read: ligand present: theophylline, designed as: OFF switch for theophylline.
The mark [7] stands for this setting: designed as: OFF switch for flavin mononucleotide, no ligand.
Setting [8] is: ligand present: flavin mononucleotide, designed as: OFF switch for flavin mononucleotide.
Setting [9] is: designed as: ON switch for flavin mononucleotide, no ligand.
The mark [10] stands for this setting: ligand present: flavin mononucleotide, designed as: ON switch for flavin mononucleotide.

What is called apparent Kd is a dissociation constant that holds for the conditions of the assay.

“UUACAUGAGGAUCACCCAUGUCAUAACGAUACCAGAUAGUUAAUGAUCCCUUGGCAGCGUAAUACCUAGACAUUUAAGUCAUAGG”: the “apparent Kd” value was 56.2 nM in the data set on MS2 coat protein [1] (setting [3]) and 19.6 nM in the data set with MS2 coat protein [1] (setting [4]).
With “UUUGCACAUGAGGAUCACCCAUGUACAGAUACCAGCCUCAUCUACGGCCCUUGGCAGCUGAGACAAUGGUGACGUGACGGGCUUU”, the “apparent Kd” value in the data set on MS2 coat protein [1] (setting [5]) came to 11.7 nM; with MS2 coat protein [1] (setting [6]), 28.2 nM.
“UUUGCACAUGAGGAUCACCCAUGUACAGAUACCAGCCUCAUCUACGGCCCUUGGCAGCUGAGACAAUGGUGACAUGAUGGGCUUU”: the “apparent Kd” value with MS2 coat protein [1] (setting [5]) was determined as 12.1 nM; in the data set with MS2 coat protein [1] (setting [6]), 32.6 nM.
In the case of “UGUUUUAAAAGUGAUACCAGACAAACAUGAGGAUCACCCAUGUAACAUGAGAGAUAAUAAGUCCCUUGGCAGCACAUAAUUAGUA”, the “apparent Kd” value came to 31.8 nM with MS2 coat protein [1] (setting [3]) and 26.4 nM with MS2 coat protein [1] (setting [4]).
For “UGUAACAUGAGGAUCACCCAUGUGCACGAUACCAGCUUAUUGAUAGGCCCUUGGCAGCGUAUGCGGAAGCUGUAUAAUAUAUAUC”, the “apparent Kd” value worked out at 11.3 nM in the data set on MS2 coat protein [1] (setting [3]) and 12.7 nM in the data set on MS2 coat protein [1] (setting [4]).
In the case of “UCGUCCUCCGCAAGGAGGAGGAGUUGCGAUACCAGCACGGUAACGUGCCCUUGGCAGCGCACAUGAGGAUCACCCAUGUGGUGUU”, the “apparent Kd” value in the data set with MS2 coat protein [1] (setting [5]) was found to be 214 nM; in the data set with MS2 coat protein [1] (setting [6]), 489 nM.
As to “AAAGAUACCAGAGAUACCAGCCAAAAUUAAAAUAAAACCUCACAUGAGGAUCACCCAUGUGGCCCUUGGCAGCUCCCUUGGCAGC”, the “apparent Kd” value was found to be 12.5 nM with MS2 coat protein [1] (setting [5]) and 53.7 nM in the data set on MS2 coat protein [1] (setting [6]).
The like results for “UACAUGAGGAUCACCCAUGUAUACAUGGAUACCAGCGACAAUGGGCGCCCUUGGCAGCUAGUGGAUGGAGGGUGGCCACAGUACU” were, in that order, 70.2 nM and 71.8 nM.
Taken in the same sequence, the figures for “AGACAUGAGGAUCACCCAUGUAGUACGGAUACCAGAUCCAGAUGCGUCCCUUGGCAGCUGUAGUACAGCGUUACAUCGCUCGUAG” were 20.8 nM and 32.1 nM.
Taken in the same sequence, the figures for “AGCCCUGUACUAGAUACCAGCUACAUGAGGAUCACCCAUGUGCGUCAAGACUGACUGUGUGGCCCUUGGCAGCUGCUCGCAUGUA” were 146 nM and 208 nM.
Take “CUUUACUGAGGAUAUACGCAGAUCUAGAUAUCGUAAUACGAACAUGAGGAUCACCCAUGUAGAAGGCAGGCCGA”: the “apparent Kd” value with MS2 coat protein [2] (setting [7]) came to 12.4 nM; in the data set with MS2 coat protein [2] (setting [8]), 24.1 nM.
Turning to “CGCACACAGCAACCAAAAUAAACAUGAGGAUCACCCAUGUCACAGGAUAUGGCGAACCCAGGCGACCAGAAGGGUGUAAACACA”, the entries for the “apparent Kd” value in the data set with MS2 coat protein [2] (setting [9]) and in the data set on MS2 coat protein [2] (setting [10]) were 26.6 nM and 18.6 nM, respectively.
Taken in the same sequence, the figures for “AAAAGAAGCUGAGGAUAUUGGUUAACAUGAGGAUCACCCAUGUCGUUGGUGGAAAACACCUGACGCAAGAAGGCAGACACUUAU” were 15.7 nM and 7.81 nM.
As for “GAUGACUUAGGAUAUCAAAUUCUCGACAUGAGGAUCACCCAUGUGUAUCCGCCAGGUUAGUGAGAAGGAAGUUGGA”, the “apparent Kd” value in the data set on MS2 coat protein [2] (setting [7]) stood at 91.3 nM; in the data set with MS2 coat protein [2] (setting [8]) it was 77.8 nM.
“GUGAUACUUGGAGGAUAUGCUUUCACCUGGUACUCUAUUACAGUGACAUGAGGAUCACCCAUGUAGCAGAAGGCCAGUCAUCGA”: the “apparent Kd” value was found to be 18.8 nM with MS2 coat protein [2] (setting [9]) and 9.73 nM with MS2 coat protein [2] (setting [10]).
In the case of “UAGAAUUAAGGAUAUACAGGAUCCGUACAAAUAUUGAUAGGACAUGAGGAUCACCCAUGUAGAAGGUAAGGCAG”, the “apparent Kd” value turned out to be 21.1 nM with MS2 coat protein [2] (setting [7]) and 17.2 nM with MS2 coat protein [2] (setting [8]).
As to “AGAGAAAAGUAACAUGAGGAUCACCCAUGUAUCCCACGAGUCAGAAGGAGCGGGUUGAUACGAGGCUAGGAUAUGAAGAGUCAU”, the “apparent Kd” value in the data set with MS2 coat protein [2] (setting [9]) was found to be 153 nM; in the data set with MS2 coat protein [2] (setting [10]), 98.7 nM.
Regarding “UUGAUAGCAGGAUAUACAUGAGGAUCACCCAUGUACAGGCAAAAGGGAACUGACCCACGUAGAAGGGCUUCGCA”, the “apparent Kd” value came to 10.8 nM in the data set with MS2 coat protein [2] (setting [7]) and 21 nM with MS2 coat protein [2] (setting [8]).
Regarding “AACAUGAGGAUCACCCAUGUAGGUACUUCUCGACGGCCUACAAGAAGGUGUUGUAAAGUCAAGAACAAGGAUAUUGUGAUGGCU”, the results for the “apparent Kd” value in the data set on MS2 coat protein [2] (setting [7]) and with MS2 coat protein [2] (setting [8]) were 555 nM and 371 nM, respectively.
The like results for “AAAAUCUGGUGAGGAUAUUGUUGAUGAUACAAACAAGAAGGCACGUUGACAUAGCGGGACAACAUGAGGAUCACCCAUGUCACU” were, in that order, 46.6 nM and 42.1 nM.
Turning to “UCAACACAUGAGGAUCACCCAUGUUAUACUAGGGUAGGAUAUGACGUAGUGAAGUGCUCUUCAGAAGGACCAUGGG”, the “apparent Kd” value with MS2 coat protein [2] (setting [9]) turned out to be 64.7 nM; with MS2 coat protein [2] (setting [10]) it was 30.1 nM.
Consider “CGUCAGUAAGGAUAUACCCGCACUUAACACGAGCGUCGUCGGUAGAAGGUACAUGAGGAUCACCCAUGUAGAAA”, for which the “apparent Kd” value with MS2 coat protein [2] (setting [7]) is 7.84 nM; in the data set with MS2 coat protein [2] (setting [8]) it was 8.95 nM.
As for “UGUAUCUCGCAGAAGGCAGGUUAAGCAACAAACUGAGGAUAUGCGUAUACAUGAGGAUCACCCAUGUUCACUGAUCGCAAAUUC”, the “apparent Kd” value in the data set on MS2 coat protein [2] (setting [7]) worked out at 14.8 nM; in the data set on MS2 coat protein [2] (setting [8]), 102 nM.
Regarding “GGAUUAAGCUAGAAGGUACGAUCACCGUGAUGGUAAGGAUAUAGAACGAUGCCGAUUCCAACAUGAGGAUCACCCAUGUUCCUA”, the “apparent Kd” value with MS2 coat protein [2] (setting [9]) came to 447 nM; in the data set on MS2 coat protein [2] (setting [10]), 260 nM.
Turning to “GCACGGAAAGGAUAUACAUGAGGAUCACCCAUGUUUCUUCUCAGGGCAAUUACCACAUGUAGAAGGUUCUCCAG”, the “apparent Kd” value with MS2 coat protein [2] (setting [7]) came to 29.4 nM; in the data set with MS2 coat protein [2] (setting [8]), 39.8 nM.
Turning to “GAUCAACAUGAGGAUCACCCAUGUUAGGAUAUCACACCGGAAAGUGAAAUGCUUUUCUUGAGAAGGAACAAGGC”, the entries for the “apparent Kd” value in the data set on MS2 coat protein [2] (setting [7]) and in the data set with MS2 coat protein [2] (setting [8]) were 7.91 nM and 7.28 nM, respectively.
In the case of “UGUCAAUCGCCGGAUACCAGCCUAACUGAAGGAAAUCUAAACAUGAGGAUCACCCAUGUAGGCCCUUGGCAGCCGAGUAAGUACA”, the figures for the “apparent Kd” value in the data set with MS2 coat protein [2] (setting [5]) and in the data set with MS2 coat protein [2] (setting [6]) were 40.3 nM and 125 nM, respectively.
As for “AAAAGGAUGAUAGGAUAUCAUAACAUGAGGAUCACCCAUGUACAGACGCAACGCUAAACUAGACAUGAGAAGGAUCACAAAACA”, the “apparent Kd” value with MS2 coat protein [2] (setting [9]) turned out to be 179 nM; with MS2 coat protein [2] (setting [10]), 82.2 nM.
Regarding “CAGAACAUGAGGAUCACCCAUGUAAACGACCGAGGACCGGUACGGCCGCCACUCGAUAUGUCUUGAGGGAGAUAUGGAUUCACAU”, the “apparent Kd” value with MS2 coat protein [2] (designed as: ON switch for tryptophan, no ligand) was determined as 39.9 nM; with MS2 coat protein [2] (ligand present: tryptophan, designed as: ON switch for tryptophan), 38.3 nM.
With “AGCGUUGCAGAGAAGGCGGUAUGAGUUACGCUCUCACACAUGAGGAUCACCCAUGUAAUGACGUCCGAGGAUAUCUCACAACUC”, the “apparent Kd” value is 5.47 nM with MS2 coat protein [2] (setting [7]) and 5.81 nM in the data set with MS2 coat protein [2] (setting [8]).
For the sequence “ACUGGACAUGAGGAUCACCCAUGUGGCGAUACCAGUUUCAGCGGGAACCCUUGGCAGCGCGGUGCCGGCCAUAGAAGUUCUGGGA”, the “apparent Kd” value in the data set on MS2 coat protein [2] (setting [3]) is 51.4 nM; with MS2 coat protein [2] (setting [4]), 60.1 nM.
Turning to “GUCAGGUGGACAGGAUAUCGUGCUCGUAGACAUGAGGAUCACCCAUGUUCGCUCUUCUUCGGCAUCGAGAAGGGUCUCCAAUCU”, the “apparent Kd” value with MS2 coat protein [2] (setting [7]) was found to be 34.8 nM; in the data set on MS2 coat protein [2] (setting [8]), 35.8 nM.
The like results for “GUGGCGUAAGGAUAUCGUGGGAAGUGAUGAACGCUCUACUUCGAGAAGGUACAUGAGGAUCACCCAUGUGAGGG” were, in that order, 151 nM and 129 nM.
With “GGUCUGCCAUUUCAGGAUAUGCUCAGUGCAACAUGAGGAUCACCCAUGUCAGGCUCGAACGACUCGCAGAAGGGAAGUCACGGAUG”, the “apparent Kd” value worked out at 102 nM in the data set with MS2 coat protein [2] (setting [9]) and 61.4 nM with MS2 coat protein [2] (setting [10]).
Taken in the same sequence, the figures for “AGCGAUGACUGAGGAUAUGCUGUUAGGACAUUGCAACAUGAGGAUCACCCAUGUGAAGGCCGUCAGCAGAAGGCAGUACGUGGA” were 6.08 nM and 4.75 nM.
Regarding “UACAAACAUGAGGAUCACCCAUGUAGUGAUACCAGCAUAACAGAUUGCCCUUGGCAGCACCGGUUUGUACUCAAACGAAGUACGG”, the “apparent Kd” value in the data set with MS2 coat protein [2] (setting [3]) was found to be 64.2 nM; with MS2 coat protein [2] (setting [4]) it was 52.3 nM.
